Experimental data from paper PMC9199349 (ACS chemical biology, 2020).
“Also recorded” adds a separate entry of the source. Read-outs that look alike come from different tables or passages of the source.

Assays:
[1] = tested on: MTH1; details: read-out: IC50 MTH1; dual inhibitor; cited from earlier work
[2] = tested on: HEK293T and HeLa cells; details: cited from earlier work
[3] = tested on: OGG1; details: read-out: IC50 OGG1, cited from earlier work
[4] = target: human OGG1 (Homo sapiens, UniProt O15527); format: biochemical; details: for inhibition of excision of 8-OH-Gua by OGG1 / inhibition of excision of FapyAde by OGG1: inhibitor 10 μmol/L, genomic DNA, GC-MS/MS; for inhibition at 10 µM: read-out: inhibition of excision of FapyGua by OGG1
Chain of human OGG1 (O15527 whole entry): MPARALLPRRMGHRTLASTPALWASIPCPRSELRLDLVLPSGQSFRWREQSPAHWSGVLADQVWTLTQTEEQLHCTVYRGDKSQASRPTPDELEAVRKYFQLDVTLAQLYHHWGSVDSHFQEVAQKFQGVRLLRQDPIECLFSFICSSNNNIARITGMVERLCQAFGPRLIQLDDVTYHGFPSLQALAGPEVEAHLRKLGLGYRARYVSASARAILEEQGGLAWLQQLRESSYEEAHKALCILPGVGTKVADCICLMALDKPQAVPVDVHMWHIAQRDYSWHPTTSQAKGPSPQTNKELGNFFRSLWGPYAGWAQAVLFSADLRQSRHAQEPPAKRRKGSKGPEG
Method in brief: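 Test compound was dissolved in DMSO and added to the reaction mixture of human OGG1 with genomic DNA carrying multiple oxidatively-induced lesions. It was screened at 10 μmol/L, then tested from 0.05 to 10 μmol/L. Excised 8-OH-Gua, FapyGua and FapyAde were quantified by isotope-dilution GC-MS/MS. Controls were no enzyme, no inhibitor, and DMSO alone. Standard deviations were given; significance was set at p < 0.05.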

[5] = tested on: Pseudomonas aeruginosa; details: mice infected with Pseudomonas aeruginosa; cited from earlier work
[6] = tested on: other BER enzymes / other DNA glycosylases; details: cited from earlier work
[7] = tested on: HeLa cells; details: LC-MS/MS with isotope-dilution; cited from earlier work
[8] = highest concentration of 100 μmol/L

| Compound | IC50 [1] | toxicity ([2]; concentrations up to 10 μmol/L) | toxicity [2, 8] | IC50 ([3]; dual inhibitor) | inhibition of excision of 8-OH-Gua by OGG1 [4] | inhibition of excision of FapyAde by OGG1 [4] | inhibition at 10 µM [4] | inflammation and mortality / survival [5] | IC50 ([3]; fluorogenic assay of 8-OH-Gua excision) | selectivity for OGG1 over other BER enzymes [6] | level of 8-OH-Gua in DNA [7] |
| --- | --- | --- | --- | --- | --- | --- | --- | --- | --- | --- | --- |
| Cc1cnc(N)nc1OCCNC(=O)c1cccc(-c2ccc(S(=O)(=O)Nc3ccc4c(c3)N(C(=O)C3CC3)CCC4)cc2)c1 [SU0383, N-(2-((2-Amino-5-methylpyrimidin-4-yl)oxy)ethyl)-4’-(N-(1-(cyclopropanecarbonyl)-1,2,3,4-tetrahydroquinolin-7-yl)sulfamoyl)-[1,1’-biphenyl]-3-carboxamide] | 34 nM | little or no toxicity | moderate toxicity | 490 nM | significant inhibition | quite significant | ~30% | – | – | – | – |
| NC(=O)c1cccc(-c2ccc(S(=O)(=O)Nc3ccc4c(c3)N(C(=O)C3CC3)CCC4)cc2)c1 [SU0268, 4’-(N-(1-(cyclopropanecarbonyl)-1,2,3,4-tetrahydroquinolin-7-yl)sulfamoyl)-[1,1’-biphenyl]-3-carboxamide] | – | little or no toxicity | moderate toxicity | – | strongly inhibited | quite significant | ~60% | reduced both inflammation and proinflammatory cytokines, and improved animal survival; also recorded: efficacy in reducing inflammation and mortality | 59 nM | selective for inhibiting OGG1 over other BER enzymes | increase the level of 8-OH-Gua in DNA |
